Results as given in publication PMC11843577 (RSC Medicinal Chemistry, 2025).

Tests used:
full-length TDP1 = full-length TDP1 (Homo sapiens, UniProt Q9NUW8); assay: TDP1 gel-based fluorescence assay in vitro; type: biochemical
U2OS cell line = assay: Synergy assay with camptothecin; type: cell-based, human; conditions: compound at 10 μM, 72 h cell viability
In short: (§1)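 HCT116 colon or U2OS osteosarcoma cells were seeded at 2 × 10³ cells per well and cultured for 72 h in medium containing the test compound together with camptothecin. Viability was read by CellTiter-Glo luminescence, and synergy was judged from these viability data.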

HCT116 cell line = assay: Synergy assay with camptothecin; type: cell-based, human; conditions: HCT116, compound at 10 μM, 72 h cell viability
In short: as §1

TDP1 in HCT116 cell line = TDP1 in HCT116 cell line (Homo sapiens, UniProt Q9NUW8); assay: Western blot for TDP1 degradation; type: cell-based; conditions: 5h 10 μM within 6 h, 5h 0.1-100 μM and 5i 10, 100 μM within 24 h
full-length TDP2 = molecular target: T1, full-length TDP2 (Homo sapiens, UniProt O95551); assay: TDP2 gel-based fluorescence assay in vitro; type: biochemical; conditions: ratio of IC50 values of TDP2 vs. TDP1
T1 sequence (O95551 1-362): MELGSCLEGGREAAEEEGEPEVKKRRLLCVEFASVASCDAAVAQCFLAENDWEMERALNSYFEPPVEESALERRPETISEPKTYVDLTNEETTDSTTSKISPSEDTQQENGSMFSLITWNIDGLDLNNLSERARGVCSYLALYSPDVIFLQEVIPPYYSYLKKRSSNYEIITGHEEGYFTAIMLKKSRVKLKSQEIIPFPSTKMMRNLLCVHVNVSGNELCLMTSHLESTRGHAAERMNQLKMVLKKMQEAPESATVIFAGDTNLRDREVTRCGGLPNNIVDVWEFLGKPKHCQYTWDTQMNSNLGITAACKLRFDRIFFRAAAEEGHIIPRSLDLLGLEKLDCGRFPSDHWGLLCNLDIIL

Chain of full-length TDP1 (Q9NUW8 whole entry): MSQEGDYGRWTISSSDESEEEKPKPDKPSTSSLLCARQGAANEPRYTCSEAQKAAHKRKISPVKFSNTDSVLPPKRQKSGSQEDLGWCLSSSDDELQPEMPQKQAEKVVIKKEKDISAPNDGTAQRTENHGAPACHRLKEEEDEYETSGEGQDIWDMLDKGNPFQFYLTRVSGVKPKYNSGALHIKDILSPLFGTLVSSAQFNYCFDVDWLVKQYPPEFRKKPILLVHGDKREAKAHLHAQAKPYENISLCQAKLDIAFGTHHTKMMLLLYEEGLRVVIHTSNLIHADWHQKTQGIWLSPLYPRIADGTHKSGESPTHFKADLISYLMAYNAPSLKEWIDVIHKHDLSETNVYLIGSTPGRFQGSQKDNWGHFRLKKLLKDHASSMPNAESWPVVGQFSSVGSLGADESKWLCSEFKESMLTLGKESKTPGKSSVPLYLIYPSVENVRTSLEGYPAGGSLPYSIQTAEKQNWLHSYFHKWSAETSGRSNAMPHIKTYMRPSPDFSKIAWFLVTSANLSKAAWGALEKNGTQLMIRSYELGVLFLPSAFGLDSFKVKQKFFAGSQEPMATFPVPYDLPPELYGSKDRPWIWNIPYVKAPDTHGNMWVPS
Chain of TDP1 in HCT116 cell line (Q9NUW8 whole entry): as above

## Cc1ncsc1-c1ccc(CNC(=O)[C@@H]2C[C@@H](O)CN2C(=O)[C@@H](NC(=O)COCCOCCOCCn2cc(COc3ccc(-c4nc5cc(-c6ccccc6)ccn5c4Nc4ccc(C(=O)O)cc4)cc3)nn2)C(C)(C)C)cc1 [Compound 5b, 4-((2-(4-((1-((S)-13-((2S,4R)-4-Hydroxy-2-((4-(4-methylthiazol-5-yl)benzyl)carbamoyl)pyrrolidine-1-carbonyl)-14,14-dimethyl-11-oxo-3,6,9-trioxa-12-azapentadecyl)-1H-1,2,3-triazol-4-yl)methoxy)phenyl)-7-phenylimidazo[1,2-a]pyridin-3-yl)amino)benzoic acid]
full-length TDP1
  TDP1 IC50: failed to exhibit TDP1 inhibitory potency within the range tested

## Cc1ncsc1-c1ccc(CNC(=O)[C@@H]2C[C@@H](O)CN2C(=O)[C@@H](NC(=O)COCCOCCOCCOCCn2cc(COc3ccc(-c4nc5cc(-c6ccccc6)ccn5c4Nc4ccc(C(=O)O)cc4)cc3)nn2)C(C)(C)C)cc1 [Compound 5c, 4-((2-(4-((1-((S)-16-((2S,4R)-4-Hydroxy-2-((4-(4-methylthiazol-5-yl)benzyl)carbamoyl)pyrrolidine-1-carbonyl)-17,17-dimethyl-14-oxo-3,6,9,12-tetraoxa-15-azaoctadecyl)-1H-1,2,3-triazol-4-yl)methoxy)phenyl)-7-phenylimidazo[1,2-a]pyridin-3-yl)amino)benzoic acid]
full-length TDP1
  TDP1 IC50: failed to exhibit TDP1 inhibitory potency within the range tested

## O=C(COc1cccc2c1C(=O)N(C1CCC(=O)NC1=O)C2=O)NCCCCn1cc(COc2ccc(-c3nc4cc(-c5ccccc5)ccn4c3Nc3ccc(C(=O)O)cc3)cc2)nn1 (stereo not shown) [Compound 5d, 4-((2-(4-((1-(4-(2-((2-(2,6-Dioxopiperidin-3-yl)-1,3-dioxoisoindolin-4-yl)oxy)acetamido)butyl)-1H-1,2,3-triazol-4-yl)methoxy)phenyl)-7-phenylimidazo[1,2-a]pyridin-3-yl)amino)benzoic acid]
full-length TDP1
  TDP1 IC50: did not show TDP1 inhibitory potency within the range tested

## O=C(COc1cccc2c1C(=O)N(C1CCC(=O)NC1=O)C2=O)NCCCCn1cc(COc2ccc(-c3nc4ccccn4c3Nc3ccc(C(=O)O)cc3)cc2)nn1 (stereo not shown) [Compound 5e, 4-((2-(4-((1-(4-(2-((2-(2,6-Dioxopiperidin-3-yl)-1,3-dioxoisoindolin-4-yl)oxy)acetamido)butyl)-1H-1,2,3-triazol-4-yl)methoxy)phenyl)imidazo[1,2-a]pyridin-3-yl)amino)benzoic acid]
full-length TDP1
  TDP1 IC50: did not show TDP1 inhibitory potency within the range tested

## O=C(COc1cccc2c1C(=O)N(C1CCC(=O)NC1=O)C2=O)NCCCCn1cc(-c2ccc(-c3nc4ccccn4c3Nc3ccc(C(=O)O)cc3)cc2)nn1 (stereo not shown) [Compound 5g, 4-((2-(4-(1-(4-(2-((2-(2,6-Dioxopiperidin-3-yl)-1,3-dioxoisoindolin-4-yl)oxy)acetamido)butyl)-1H-1,2,3-triazol-4-yl)phenyl)imidazo[1,2-a]pyridin-3-yl)amino)benzoic acid]
full-length TDP1
  TDP1 IC50: did not show TDP1 inhibitory potency within the range tested

## O=C1CCC(N2C(=O)c3cccc(NCc4cn(Cc5ccc(-c6nc7cc(-c8ccccc8)ccn7c6Nc6ccc(C(=O)O)cc6)cc5)nn4)c3C2=O)C(=O)N1 (stereo not shown) [Compound 5h, 4-((2-(4-((4-(((2-(2,6-Dioxopiperidin-3-yl)-1,3-dioxoisoindolin-4-yl)amino)methyl)-1H-1,2,3-triazol-1-yl)methyl)phenyl)-7-phenylimidazo[1,2-a]pyridin-3-yl)amino)benzoic acid]
U2OS cell line
  Synergy in combination with TOP1 inhibitor camptothecin (CPT): failed to show synergy
HCT116 cell line
  Synergy in combination with TOP1 inhibitor camptothecin (CPT): failed to show synergy
TDP1 in HCT116 cell line
  TDP1 degradation compared with GAPDH: unable to observe degradation effects

## CN(Cc1cn(Cc2ccc(-c3nc4cc(-c5ccccc5)ccn4c3Nc3ccc(C(=O)O)cc3)cc2)nn1)c1cccc2c1C(=O)N(C1CCC(=O)NC1=O)C2=O (stereo not shown) [Compound 5i, 4-((2-(4-((4-(((2-(2,6-Dioxopiperidin-3-yl)-1,3-dioxoisoindolin-4-yl)(methyl)amino)methyl)-1H-1,2,3-triazol-1-yl)methyl)phenyl)-7-phenylimidazo[1,2-a]pyridin-3-yl)amino)benzoic acid]
TDP1 in HCT116 cell line
  TDP1 degradation compared with GAPDH: unable to observe degradation effects

## O=C1CCC(N2C(=O)c3cccc(NCCc4cn(Cc5ccc(-c6nc7cc(-c8ccccc8)ccn7c6Nc6ccc(C(=O)O)cc6)cc5)nn4)c3C2=O)C(=O)N1 (stereo not shown) [Compound 5j, 4-((2-(4-((4-(2-((2-(2,6-Dioxopiperidin-3-yl)-1,3-dioxoisoindolin-4-yl)amino)ethyl)-1H-1,2,3-triazol-1-yl)methyl)phenyl)-7-phenylimidazo[1,2-a]pyridin-3-yl)amino)benzoic acid]
full-length TDP2
  TDP1 selectivity: 1.4
